In test [1] the target is Platelet-derived growth factor receptor (Homo sapiens, UniProt P09619+P16234). Briefly: Concentration required to inhibit phosphorylation of isolated human PDGF receptor by 50%; 0.3-1. The class given is protein-complex assay. In short, it runs like this:
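PDGF receptor from NIH 3T3 cell lysates (cells made quiescent 24 h in 0.5% calf serum), stimulated with 10 ng/mL PDGF for 30 min at 4 °C and immunoprecipitated on Protein A beads. Each compound ran in at least two dose-response assays.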

Test [2] addresses Epidermal growth factor receptor (Homo sapiens, UniProt P00533). As to the kind of experiment: Concentration required to inhibit phosphorylation of isolated human epidermal growth factor tyrosine kinase receptor by 50%.

pIC50: −log10 of the molar value.

Chain of Epidermal growth factor receptor (P00533 whole entry): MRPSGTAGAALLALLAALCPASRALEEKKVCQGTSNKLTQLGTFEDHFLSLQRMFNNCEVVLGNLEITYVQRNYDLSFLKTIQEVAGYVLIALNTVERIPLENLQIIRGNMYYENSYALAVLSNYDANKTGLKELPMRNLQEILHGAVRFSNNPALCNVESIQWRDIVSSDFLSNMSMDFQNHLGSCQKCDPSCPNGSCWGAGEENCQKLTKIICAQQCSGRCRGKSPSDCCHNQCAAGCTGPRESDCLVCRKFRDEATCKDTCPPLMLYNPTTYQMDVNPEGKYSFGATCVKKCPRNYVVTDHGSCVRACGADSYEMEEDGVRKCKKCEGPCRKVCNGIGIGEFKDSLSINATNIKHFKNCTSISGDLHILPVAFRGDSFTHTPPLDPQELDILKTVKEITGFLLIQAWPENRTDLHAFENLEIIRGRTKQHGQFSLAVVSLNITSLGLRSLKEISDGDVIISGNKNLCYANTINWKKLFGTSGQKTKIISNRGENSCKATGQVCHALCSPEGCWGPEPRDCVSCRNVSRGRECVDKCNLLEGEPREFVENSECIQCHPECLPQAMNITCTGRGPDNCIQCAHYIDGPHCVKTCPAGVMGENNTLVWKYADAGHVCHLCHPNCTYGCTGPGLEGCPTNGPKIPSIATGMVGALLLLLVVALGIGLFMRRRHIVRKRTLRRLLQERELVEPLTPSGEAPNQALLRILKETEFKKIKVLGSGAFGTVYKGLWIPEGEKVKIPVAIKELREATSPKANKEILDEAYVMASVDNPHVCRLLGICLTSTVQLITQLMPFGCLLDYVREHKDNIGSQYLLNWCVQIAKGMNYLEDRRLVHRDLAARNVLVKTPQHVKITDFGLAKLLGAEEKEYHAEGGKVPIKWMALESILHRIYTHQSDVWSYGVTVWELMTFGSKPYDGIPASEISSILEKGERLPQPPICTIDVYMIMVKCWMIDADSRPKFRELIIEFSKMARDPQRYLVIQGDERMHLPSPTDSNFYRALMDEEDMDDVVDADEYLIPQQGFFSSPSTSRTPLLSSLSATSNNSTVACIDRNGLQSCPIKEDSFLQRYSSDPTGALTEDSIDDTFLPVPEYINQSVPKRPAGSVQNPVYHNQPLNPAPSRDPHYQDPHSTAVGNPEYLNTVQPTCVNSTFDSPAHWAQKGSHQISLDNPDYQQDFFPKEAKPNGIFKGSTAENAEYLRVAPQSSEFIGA

One may read the pIC50 as the negative decadic logarithm of the IC50, by convention in mol/L. The low end stands for a high IC50, the high end for a low IC50. As to `COc1cc2cc(C#CC3CCCCC3)cnc2cc1OC`, the pIC50 was 6.00 in test [1] and < 4.70 in test [2].

The values are drawn from ChEMBL document CHEMBL1127568, “A new series of PDGF receptor tyrosine kinase inhibitors: 3-substituted quinoline derivatives” (J Med Chem, 1994).
